Active and inactive are the calls of the source. The rule behind the calls is not given here.
Legend:
Staphylococcus aureus [1] = test: Antibiofilm activity against Staphylococcus aureus ATCC 29213 assessed as bacterial cell viability in biofilm at 4 ug/ml after 24 hrs (reference value: 21.9 log10CFU/ml); type: functional
In short: (§1)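 Mid-log cells at ~10⁵ CFU/mL grown stationary in 96-well plates (S. aureus in MHB for 24 h; E. coli in M9 with 0.02% casamino acids and 0.5% glycerol for 72 h). After washing, biofilms exposed 24 h at 37 °C to 2-128 µg/mL; detached with trypsin-EDTA, serially plated, viability given as log10 CFU/well against an untreated control.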

[2] = Selectivity index, ratio of HC50 for sheep RBC to MIC for Staphylococcus aureus ATCC 29213; type: toxicity; conditions: sheep red blood cells (erythrocytes), read-out: Selectivity Index
In short: (§2)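 HC50 from sheep RBC lysis: 5% RBC suspension exposed 1 h at 37 °C to a 5120–10 µg/mL series, with A540 of supernatant scaled to 0.1% Triton X-100. MIC by CLSI broth microdilution in cation-adjusted MHB, ~10^6 CFU/mL, 256–0.5 µg/mL, 37 °C for 16–20 h, duplicates with at least two repeats.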

[3] = Selectivity index, ratio of HC50 for sheep RBC to MIC for Escherichia coli ATCC 25922; type: toxicity; conditions: sheep red blood cells (erythrocytes), read-out: Selectivity Index; in short: as §2
Staphylococcus aureus [4] = test: Bactericidal activity against Staphylococcus aureus ATCC 29213 assessed as time required to kill early exponential phase at 8 ug/ml by time kill assay; type: functional
In short: (§3)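 Overnight culture diluted 1:10,000 in MHB and shaken at 37 °C, 225 rpm, for 2 h (early exponential) or 5 h (late exponential), then exposed to compound at 6× and 8× MIC in tubes at 37 °C, 225 rpm. Samples (100 µL) taken at intervals, pelleted, resuspended in PBS, and ten-fold dilutions plated on MHA overnight at 37 °C for CFU/mL. Biological replicates.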

Staphylococcus aureus [5] = test: Bactericidal activity against Staphylococcus aureus ATCC 29213 assessed as time required to kill early exponential phase at 6 ug/ml by time kill assay; type: functional; in short: as §3
Staphylococcus aureus [6] = test: Bactericidal activity against Staphylococcus aureus ATCC 29213 assessed as time required to kill late exponential phase at 6 to 8 ug/ml by time kill assay; type: functional; in short: as §3
Escherichia coli [7] = test: Bactericidal activity against Escherichia coli ATCC 25922 assessed as time required to kill early exponential phase at 12 to 16 ug/ml by time kill assay; type: functional
Escherichia coli [8] = test: Bactericidal activity against Escherichia coli ATCC 25922 assessed as time required to kill late exponential phase at 12 to 16 ug/ml by time kill assay; type: functional
Staphylococcus aureus [9] = test: Antibiofilm activity against Staphylococcus aureus ATCC 29213 assessed as bacterial cell viability in biofilm at 8 ug/ml after 24 hrs (reference value: 21.9 log10CFU/ml); type: functional; in short: as §1
Staphylococcus aureus [10] = test: Antibiofilm activity against Staphylococcus aureus ATCC 29213 assessed as bacterial cell viability in biofilm at 16 ug/ml after 24 hrs (reference value: 21.9 log10CFU/ml); type: functional; in short: as §1
Staphylococcus aureus [11] = test: Antibiofilm activity against Staphylococcus aureus ATCC 29213 assessed as bacterial cell viability in biofilm at 32 ug/ml after 24 hrs (reference value: 21.9 log10CFU/ml); type: functional; in short: as §1
Staphylococcus aureus [12] = test: Antibiofilm activity against Staphylococcus aureus ATCC 29213 assessed as bacterial cell viability in biofilm at 64 ug/ml after 24 hrs (reference value: 21.9 log10CFU/ml); type: functional; in short: as §1
Escherichia coli [13] = test: Antibiofilm activity against Escherichia coli ATCC 25922 assessed as bacterial cell viability in biofilm at 2 ug/ml after 24 hrs (reference value: 25.9 log10CFU/ml); type: functional; in short: as §1
Escherichia coli [14] = test: Antibiofilm activity against Escherichia coli ATCC 25922 assessed as bacterial cell viability in biofilm at 4 ug/ml after 24 hrs (reference value: 25.9 log10CFU/ml); type: functional; in short: as §1
Escherichia coli [15] = test: Antibiofilm activity against Escherichia coli ATCC 25922 assessed as bacterial cell viability in biofilm at 8 ug/ml after 24 hrs (reference value: 25.9 log10CFU/ml); type: functional; in short: as §1
Escherichia coli [16] = test: Antibiofilm activity against Escherichia coli ATCC 25922 assessed as bacterial cell viability in biofilm at 16 ug/ml after 24 hrs (reference value: 25.9 log10CFU/ml); type: functional; in short: as §1
Escherichia coli [17] = test: Antibiofilm activity against Escherichia coli ATCC 25922 assessed as bacterial cell viability in biofilm at 32 ug/ml after 24 hrs (reference value: 25.9 log10CFU/ml); type: functional; in short: as §1
Escherichia coli [18] = test: Antibiofilm activity against Escherichia coli ATCC 25922 assessed as bacterial cell viability in biofilm at 64 ug/ml after 24 hrs (reference value: 25.9 log10CFU/ml); type: functional; in short: as §1
Escherichia coli [19] = test: Antibiofilm activity against Escherichia coli ATCC 25922 after 24 hrs by turbidity method; type: functional
In short: (§4)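 MBEC: biofilms grown 24 h at 37 °C from 1:1000-diluted exponential-phase culture; planktonic cells removed, twofold dilutions in fresh medium added for 24 h at 37 °C, then fresh medium alone for 24 h recovery. MBEC is the lowest concentration with no visible turbidity.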

Staphylococcus aureus [20] = test: Antibiofilm activity against Staphylococcus aureus ATCC 29213 after 24 hrs by turbidity method; type: functional; in short: as §4
Staphylococcus aureus [21] = test: Antibiofilm activity against Staphylococcus aureus ATCC 29213 after 24 hrs by crystal violet staining method; type: functional
In short: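 MBIC: twofold dilutions in MHB inoculated with 1:1000-diluted exponential-phase culture (10⁸ CFU/mL), 24 h at 37 °C. Wells rinsed, stained 10 min with 0.1% crystal violet, dye dissolved in ethanol, OD540 read; MBIC80 taken from dose–response versus untreated wells.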

Escherichia coli [22] = test: Ratio of MBEC to MIC for Escherichia coli ATCC 25922 after 24 hrs; type: functional
In short: (§5)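 For MBEC, biofilms grown 24 h at 37 °C from a 1:1000 dilution of exponential-phase culture, washed, exposed 24 h to two-fold compound dilutions in fresh medium, then recovered 24 h in medium alone; MBEC is the lowest concentration with no turbidity. MIC by CLSI broth microdilution in cation-adjusted MHB, ~10^6 CFU/mL inoculum, 37 °C, 16–20 h.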

Staphylococcus aureus [23] = test: Ratio of MBEC to MIC for Staphylococcus aureus ATCC 29213; type: functional; in short: as §5
Staphylococcus aureus [24] = test: Antibacterial activity against Staphylococcus aureus ATCC 29213 after 20 serial passages measured after 16 to 20 hrs by broth microdilution method; type: functional, organism-based
In short: (§6)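 Sub-MIC serial passaging: after an initial broth microdilution MIC, cells grown at MIC/2 were transferred into a new MIC assay after each 24 h incubation, for 20 passages. MIC was plotted against days to follow resistance development. Passaging controls were norfloxacin for S. aureus and colistin for E. coli.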

Escherichia coli [25] = test: Antibacterial activity against Escherichia coli ATCC 25922 after 20 serial passages measured after 16 to 20 hrs by broth microdilution method; type: functional, organism-based; in short: as §6

SMILES: CCCCCCCCCN(CCCCCCCCC)C(=O)[C@@H](N)CCCCN.Cl.Cl
- Activity (Staphylococcus aureus [1]): 18.6 log10CFU
- selectivity ratio [2]: 133
- selectivity ratio [3]: 66.5
- Time (Staphylococcus aureus [4]): 0.5 h
- Time (Staphylococcus aureus [5]): 120 min
- Time (Staphylococcus aureus [6]): 6 h
- Time (Escherichia coli [7]): 0.5 h
- Time (Escherichia coli [8]): 1 h
- Activity (Staphylococcus aureus [9]): 11.9 log10CFU
- Activity (Staphylococcus aureus [10]): 11.5 log10CFU
- Activity (Staphylococcus aureus [11]): 9.9 log10CFU
- Activity (Staphylococcus aureus [12]): 7.9 log10CFU
- Activity (Escherichia coli [13]): 24.7 log10CFU
- Activity (Escherichia coli [14]): 23.9 log10CFU
- Activity (Escherichia coli [15]): 8.4 log10CFU
- Activity (Escherichia coli [16]): 4.1 log10CFU
- Activity (Escherichia coli [17]): 2.1 log10CFU
- Activity (Escherichia coli [18]): 0.3 log10CFU
- MBEC (Escherichia coli [19]): 128 µg/mL
- MBEC (Staphylococcus aureus [20]): 64 µg/mL
- MBIC80 (Staphylococcus aureus [21]): 18 µg/mL
- MBIC90 (Staphylococcus aureus [21]): 26.9 µg/mL
- Ratio (Escherichia coli [22]): 64
- Ratio (Staphylococcus aureus [23]): 64
- Activity (Staphylococcus aureus [24]): Active
- Activity (Escherichia coli [25]): Active
